Laboratory results published in ChEMBL document CHEMBL1122648 (J Med Chem, 1984).

Columns and labels:
[1] = target: T1, Dihydrofolate reductase (Bos taurus, UniProt P00376); assay: In vitro ability to inhibit the Dihydrofolate reductase extracted from beef liver.
T1 sequence (P00376 whole entry): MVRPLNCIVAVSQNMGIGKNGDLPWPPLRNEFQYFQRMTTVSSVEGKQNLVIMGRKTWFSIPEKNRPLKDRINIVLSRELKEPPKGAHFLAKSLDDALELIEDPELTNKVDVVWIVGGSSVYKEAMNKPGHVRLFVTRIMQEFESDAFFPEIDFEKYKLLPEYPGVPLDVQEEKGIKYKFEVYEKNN

[2] = tested on: CCRF-CEM; assay: In vitro cytotoxicity by its growth inhibitory activity against human leukemic lymphoblasts (CEM cells).; assay type: functional, cell-based
Procedure, shortened: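 Human leukemic lymphoblasts (CEM) counted after 48 h of drug exposure. Compounds dissolved in Me2SO (1 mg/mL), diluted 10-fold in Me2SO, then added to growth medium (final Me2SO 0.1%). Triplicate tubes per dose, averaged; IC50 reported.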

[3] = Compound was evaluated for its inhibitory effect on thymidine [3H]dThd) incorporation into DNA of CEM/MTX cells in culture at conc. 10e-5; assay type: functional, Homo sapiens; design: scale not given: the % may be the effect or the level left
Procedure, shortened: (§1)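 Log-phase CEM or CEM/MTX (transport-defective) cells, 2×10^5 per tube in serum-free EBSS, exposed to 10^-7–10^-4 M compound for 1 h at 37 °C under 5% CO2. Then pulsed 0.5 h with [3H]dThd or [3H]dUrd, washed in cold EBSS and lysed in SDS with tRNA carrier. DNA precipitated with cold 0.5 N HClO4; acid-insoluble counts given as % of untreated controls.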

[4] = Compound was evaluated for its inhibitory effect on thymidine ([3H]dThd) incorporation into DNA of CEM cells in at conc. 10e-7; assay type: functional, Homo sapiens, CCRF-CEM; design: scale not given: the % may be the effect or the level left; procedure, shortened: as §1
[5] = Compound was evaluated for its inhibitory effect on thymidine ([3H]-dThd) incorporation into DNA of CEM cells in culture at conc. 10e-4; assay type: functional, Homo sapiens, CCRF-CEM; design: scale not given: the % may be the effect or the level left; procedure, shortened: as §1
[6] = Compound was evaluated for its inhibitory effect on deoxyuridine ([3H]dUrd) incorporation into DNA of CEM cells in culture at conc. 10e-4; assay type: functional, Homo sapiens, CCRF-CEM; design: scale not given: the % may be the effect or the level left; procedure, shortened: as §1
[7] = Compound was evaluated for its inhibitory effect on thymidine ([3H]dThd) incorporation into DNA of CEM/MTX cells in culture at conc. 10e-4; assay type: functional, Homo sapiens; design: scale not given: the % may be the effect or the level left; procedure, shortened: as §1
[8] = Compound was evaluated for its inhibitory effect on deoxyuridine ([3H]dUrd ) incorporation into DNA of CEM cells in culture at conc. 10e-7; assay type: functional, Homo sapiens, CCRF-CEM; design: scale not given: the % may be the effect or the level left; procedure, shortened: as §1
[9] = Compound was evaluated for its inhibitory effect on deoxyuridine ([3H]dUrd) incorporation into DNA of CEM/MTX cells in culture at conc. 10e-4; assay type: functional, Homo sapiens; design: scale not given: the % may be the effect or the level left; procedure, shortened: as §1
[10] = Compound was evaluated for its inhibitory effect on deoxyuridine ([3H]dUrd ) incorporation into DNA of CEM/MTX cells in culture at conc. 10e-7; assay type: functional, Homo sapiens; design: scale not given: the % may be the effect or the level left; procedure, shortened: as §1
[11] = Compound was evaluated for its inhibitory effect on thymidine ([3H]dThd) incorporation into DNA of CEM cells in culture at conc. 10e-6; assay type: functional, Homo sapiens, CCRF-CEM; design: scale not given: the % may be the effect or the level left; procedure, shortened: as §1
[12] = Compound was evaluated for its inhibitory effect on thymidine [3H]-dThd) incorporation into DNA of CEM/MTX cells in culture at conc. 10e-6; assay type: functional, Homo sapiens; design: scale not given: the % may be the effect or the level left; procedure, shortened: as §1
[13] = Compound was evaluated for its inhibitory effect on deoxyuridine ([3H]-dUrd) incorporation into DNA of CEM cells in at conc. 10e-6; assay type: functional, Homo sapiens, CCRF-CEM; design: scale not given: the % may be the effect or the level left; procedure, shortened: as §1
[14] = Compound was evaluated for its inhibitory effect on deoxyuridine ([3H]dUrd) incorporation into DNA of CEM/MTX cells in culture at conc. 10e-6; assay type: functional, Homo sapiens; design: scale not given: the % may be the effect or the level left; procedure, shortened: as §1
[15] = Compound was evaluated for its inhibitory effect on deoxyuridine ([3H]dUrd) incorporation into DNA of CEM cells in culture at conc. 10e-5; assay type: functional, Homo sapiens, CCRF-CEM; design: scale not given: the % may be the effect or the level left; procedure, shortened: as §1
[16] = Compound was evaluated for its inhibitory effect on thymidine ([3H]dThd) incorporation into DNA of CEM cells in culture at conc. 10e-5; assay type: functional, Homo sapiens, CCRF-CEM; design: scale not given: the % may be the effect or the level left; procedure, shortened: as §1
[17] = Compound was evaluated for its inhibitory effect on deoxyuridine ([3H]dUrd) incorporation into DNA of CEM/MTX cells in culture at conc. 10e-5; assay type: functional, Homo sapiens; design: scale not given: the % may be the effect or the level left; procedure, shortened: as §1
[18] = Compound was evaluated for its inhibitory effect on thymidine ([3H]-dThd) incorporation into DNA of CEM/MTX cells in at conc. 10e-7.; assay type: functional, Homo sapiens; design: scale not given: the % may be the effect or the level left; procedure, shortened: as §1

CCCCCCCCOC(=O)CCC(NC(=O)c1ccc(N(C)Cc2cnc3nc(N)nc(N)c3n2)cc1)C(=O)O (stereo not drawn)
IC50 [1]: 5.4 nM | IC50 [2]: 920 nM

CCCCOC(=O)CCC(NC(=O)c1ccc(N(C)Cc2cnc3nc(N)nc(N)c3n2)cc1)C(=O)O (stereo not drawn)
IC50 [1]: 5.4 nM | IC50 [2]: 780 nM

CCCCCCCCCCCCCCCCOC(=O)C(CCC(=O)O)NC(=O)c1ccc(N(C)Cc2cnc3nc(N)nc(N)c3n2)cc1 (stereo not drawn)
IC50 [1]: 1200 nM | IC50 [2]: 250 nM

CCCCOC(=O)C(CCC(=O)O)NC(=O)c1ccc(N(C)Cc2cnc3nc(N)nc(N)c3n2)cc1 (stereo not drawn)
IC50 [1]: 56 nM | IC50 [2]: 2000 nM

CCCCCCCCCCCCOC(=O)C(CCC(=O)O)NC(=O)c1ccc(N(C)Cc2cnc3nc(N)nc(N)c3n2)cc1 (stereo not drawn)
IC50 [1]: 440 nM | IC50 [2]: 2100 nM

CCCCCCCCOC(=O)C(CCC(=O)O)NC(=O)c1ccc(N(C)Cc2cnc3nc(N)nc(N)c3n2)cc1 (stereo not drawn)
IC50 [1]: 360 nM | IC50 [2]: 3000 nM

CCCCCCCCCCCCOC(=O)CCC(NC(=O)c1ccc(N(C)Cc2cnc3nc(N)nc(N)c3n2)cc1)C(=O)O (stereo not drawn)
IC50 [1]: 34 nM | IC50 [2]: 370 nM

CCCCCCCCCCCCCCCCOC(=O)CCC(NC(=O)c1ccc(N(C)Cc2cnc3nc(N)nc(N)c3n2)cc1)C(=O)O (stereo not drawn)
Control [3]: 15% | IC50 [1]: 37 nM | Control [4]: 92% | Control [5]: 17% | Control [6]: 7% | Control [7]: 8% | Control [8]: 117% | Control [9]: 2% | Control [10]: 95% | Control [11]: 67% | Control [12]: 108% | Control [13]: 64% | Control [14]: 103% | IC50 [2]: 110 nM | Control [15]: 14% | Control [16]: 25% | Control [17]: 55% | Control [18]: 81%

CN(Cc1cnc2nc(N)nc(N)c2n1)c1ccc(C(=O)N[C@@H](CCC(=O)O)C(=O)O)cc1 [METHOTREXATE]
IC50 [2]: 25 nM
